Laboratory results as given in ChEMBL document CHEMBL1944570, “Discovery of 4''-ether linked azithromycin-quinolone hybrid series: influence of the central linker on the antibacterial activity” (ACS Med Chem Lett, 2011).
Values after ≈ are worked out from the molar mass of the structure shown.

How the values were obtained:
Type in all cases: functional
[1] = tested on: Staphylococcus aureus; assay: Antibacterial activity against ciprofloxacin-resistant Staphylococcus aureus by agar microdilution method
How it was run: (§1)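 MIC by agar microdilution following NCCLS standards; strains drawn from the PLIVA Research Institute culture collection. MIC reported in μg/mL.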

[2] = tested on: Staphylococcus aureus; assay: Antibacterial activity against constitutive MLS resistant Staphylococcus aureus by agar microdilution method; how it was run: as §1
[3] = tested on: Haemophilus influenzae; assay: Antibacterial activity against Haemophilus influenzae B0529 by agar microdilution method
How it was run: (§2)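 Agar microdilution MIC per NCCLS standards against strains from the Pliva Research Institute culture collection; values in µg/mL. Panel included erythromycin-susceptible strains and strains with inducible or constitutive MLS resistance.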

[4] = tested on: Staphylococcus aureus; assay: Antibacterial activity against erythromycin-susceptible Staphylococcus aureus by agar microdilution method; how it was run: as §2
[5] = tested on: Moraxella catarrhalis; assay: Antibacterial activity against Moraxella catarrhalis by agar microdilution method; how it was run: as §2
[6] = tested on: Streptococcus pyogenes; assay: Antibacterial activity against erythromycin-susceptible Streptococcus pyogenes by agar microdilution method; how it was run: as §1
[7] = tested on: Staphylococcus aureus; assay: Antibacterial activity against efflux mediated macrolide resistant Staphylococcus aureus by agar microdilution method; how it was run: as §1
[8] = tested on: Streptococcus pyogenes; assay: Antibacterial activity against Streptococcus pyogenes with inducible resistance to MLS by agar microdilution method; how it was run: as §1
[9] = tested on: Staphylococcus aureus; assay: Antibacterial activity against Staphylococcus aureus with inducible resistance to MLS by agar microdilution method; how it was run: as §1
[10] = tested on: Streptococcus pneumoniae; assay: Antibacterial activity against constitutive MLS resistant Streptococcus pneumoniae by agar microdilution method; how it was run: as §1
[11] = tested on: Streptococcus pyogenes; assay: Antibacterial activity against efflux mediated macrolide resistant Streptococcus pyogenes by agar microdilution method; how it was run: as §1
[12] = tested on: Streptococcus pyogenes; assay: Antibacterial activity against constitutive MLS resistant Streptococcus pyogenes by agar microdilution method; how it was run: as §1
[13] = tested on: Streptococcus pneumoniae; assay: Antibacterial activity against erythromycin-susceptible Streptococcus pneumoniae by agar microdilution method; how it was run: as §1
[14] = tested on: Streptococcus pneumoniae; assay: Antibacterial activity against efflux mediated macrolide resistant Streptococcus pneumoniae by agar microdilution method; how it was run: as §1

Row | Structure (SMILES) | MIC [1] [µg/mL] | MIC [2] [µg/mL] | MIC [3] [µg/mL] | MIC [4] [µg/mL] | MIC [5] [µg/mL] | MIC [6] [µg/mL] | MIC [7] [µg/mL] | MIC [8] [µg/mL] | MIC [9] [µg/mL] | MIC [10] [µg/mL] | MIC [11] [µg/mL] | MIC [12] [µg/mL] | MIC [13] [µg/mL] | MIC [14] [µg/mL]
1 | CCOC(=O)c1cn(CC)c2ccc(N3CCN(CCO[C@H]4[C@H](C)O[C@@H](O[C@H]5[C@H](C)[C@@H](O[C@@H]6O[C@H](C)C[C@H](N(C)C)[C@H]6O)[C@](C)(O)C[C@@H](C)CN(C)[C@H](C)[C@H]6OC(=O)O[C@]6(C)[C@@H](CC)OC(=O)[C@@H]5C)C[C@@]4(C)OC)CC3)cc2c1=O | ≥ 64 | > 64 | 1 (≈ 0.885 µM) | 0.5 (≈ 0.442 µM) | 0.25 (≈ 0.221 µM) | ≤ 0.125 | 8 (≈ 7.08 µM) | 1 (≈ 0.885 µM) | 64 (≈ 56.6 µM) | 64 (≈ 56.6 µM) | 16 (≈ 14.2 µM) | 64 (≈ 56.6 µM) | ≤ 0.125 | 
2 | CC[C@H]1OC(=O)[C@H](C)[C@@H](O[C@H]2C[C@@](C)(OC)[C@@H](OCCN3CCN(c4ccc5c(c4)c(=O)c(C(=O)O)cn5CC)CC3)[C@H](C)O2)[C@H](C)[C@@H](O[C@@H]2O[C@H](C)C[C@H](N(C)C)[C@H]2O)[C@](C)(O)C[C@@H](C)CN(C)[C@H](C)[C@H]2OC(=O)O[C@@]21C | ≥ 64 | 32 (≈ 29 µM) | 2 (≈ 1.81 µM) | 1 (≈ 0.907 µM) | 4 (≈ 3.63 µM) | 0.25 (≈ 0.227 µM) | 2 (≈ 1.81 µM) | 4 (≈ 3.63 µM) | 16 (≈ 14.5 µM) | 32 (≈ 29 µM) | 4 (≈ 3.63 µM) | 32 (≈ 29 µM) | ≤ 0.125 | 
3 | CC[C@H]1OC(=O)[C@H](C)[C@@H](O[C@H]2C[C@@](C)(OC)[C@@H](OCCNCCNc3cc4c(=O)c(C(=O)O)cn(C5CC5)c4cc3Cl)[C@H](C)O2)[C@H](C)[C@@H](O[C@@H]2O[C@H](C)C[C@H](N(C)C)[C@H]2O)[C@](C)(O)C[C@@H](C)CN(C)[C@H](C)[C@H]2OC(=O)O[C@@]21C | ≥ 64 | > 64 | 2 (≈ 1.78 µM) | 2 (≈ 1.78 µM) | 0.25 (≈ 0.223 µM) | ≤ 0.125 | 4 (≈ 3.56 µM) | 0.5 (≈ 0.445 µM) | 64 (≈ 57 µM) | 64 (≈ 57 µM) | 0.5 (≈ 0.445 µM) | 2 (≈ 1.78 µM) | ≤ 0.125 | 
4 | CC[C@H]1OC(=O)[C@H](C)[C@@H](O[C@H]2C[C@@](C)(OC)[C@@H](OCCNCCNc3cc4c(cc3F)c(=O)c(C(=O)O)cn4C3CC3)[C@H](C)O2)[C@H](C)[C@@H](O[C@@H]2O[C@H](C)C[C@H](N(C)C)[C@H]2O)[C@](C)(O)C[C@@H](C)CN(C)[C@H](C)[C@H]2OC(=O)O[C@@]21C | ≥ 64 | > 64 | 4 (≈ 3.62 µM) | 4 (≈ 3.62 µM) | 0.5 (≈ 0.452 µM) | ≤ 0.125 | 4 (≈ 3.62 µM) | 0.25 (≈ 0.226 µM) | 64 (≈ 57.8 µM) | 64 (≈ 57.8 µM) | 4 (≈ 3.62 µM) | 8 (≈ 7.23 µM) | ≤ 0.125 | 0.25 (≈ 0.226 µM)
5 | CC[C@H]1OC(=O)[C@H](C)[C@@H](O[C@H]2C[C@@](C)(OC)[C@@H](OCCNCCOCCNc3cc4c(cc3F)c(=O)c(C(=O)O)cn4C3CC3)[C@H](C)O2)[C@H](C)[C@@H](O[C@@H]2O[C@H](C)C[C@H](N(C)C)[C@H]2O)[C@](C)(O)C[C@@H](C)CN(C)[C@H](C)[C@H]2OC(=O)O[C@@]21C | ≥ 64 | > 64 | 4 (≈ 3.48 µM) | 8 (≈ 6.95 µM) | 0.5 (≈ 0.435 µM) | ≤ 0.125 | 64 (≈ 55.6 µM) | 1 (≈ 0.869 µM) | 64 (≈ 55.6 µM) | 16 (≈ 13.9 µM) | 4 (≈ 3.48 µM) | 32 (≈ 27.8 µM) | ≤ 0.125 | 
6 | CC[C@H]1OC(=O)[C@H](C)[C@@H](O[C@H]2C[C@@](C)(OC)[C@@H](OCCNCCOCCOCCNc3cc4c(=O)c(C(=O)O)cn(C5CC5)c4cc3Cl)[C@H](C)O2)[C@H](C)[C@@H](O[C@@H]2O[C@H](C)C[C@H](N(C)C)[C@H]2O)[C@](C)(O)C[C@@H](C)CN(C)[C@H](C)[C@H]2OC(=O)O[C@@]21C | ≥ 64 | 32 (≈ 26.4 µM) | 1 (≈ 0.826 µM) | 2 (≈ 1.65 µM) | 0.5 (≈ 0.413 µM) | ≤ 0.125 | 2 (≈ 1.65 µM) |  | 64 (≈ 52.9 µM) | 64 (≈ 52.9 µM) | 0.5 (≈ 0.413 µM) | 1 (≈ 0.826 µM) | ≤ 0.125 | 
7 | CC[C@H]1OC(=O)[C@H](C)[C@@H](O[C@H]2C[C@@](C)(OC)[C@@H](OCCN3CCN(c4ccc5c(c4)c(=O)c(C(=O)O)cn5CC)CC3)[C@H](C)O2)[C@H](C)[C@@H](O[C@@H]2O[C@H](C)C[C@H](N(C)C)[C@H]2O)[C@](C)(O)C[C@@H](C)CN(C)[C@H](C)[C@@H](O)[C@]1(C)O | ≥ 64 | 64 (≈ 59.5 µM) | 8 (≈ 7.43 µM) | 2 (≈ 1.86 µM) | 4 (≈ 3.72 µM) | ≤ 0.125 | 4 (≈ 3.72 µM) | 0.25 (≈ 0.232 µM) | 64 (≈ 59.5 µM) | 64 (≈ 59.5 µM) | 0.5 (≈ 0.465 µM) | 64 (≈ 59.5 µM) | ≤ 0.125 | 
